Test results taken from ChEMBL document CHEMBL5113451, “Discovery of 2-thiobenzimidazoles as noncovalent inhibitors of SARS-CoV-2 main protease” (Bioorg Med Chem Lett, 2022).

Target: Replicase polyprotein 1ab (Severe acute respiratory syndrome coronavirus 2) (UniProt P0DTD1)
Test: Inhibition of His6-tagged SARS-CoV-2 main protease expressed in Escherichia coli BL21 (DE3) assessed as residual enzyme activity using DABCYL-KTSAVLQ1SGFRKM-E(EDANS)-NH2 as substrate at 50 uM preincubated for 15 mins followed by substrate addition by FRET analysis
Summary of the method: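 Compound at 50 µM preincubated 15 min at 30 °C before dabcyl-edans peptide added. Fluorescence read every 90 s for about 2.5 h, baseline subtracted.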

SMILES	Activity [%]
COCCn1c(C(=O)NCC(O)c2ccccc2)nc2ccccc2c1=O (configuration not stated)	50
O=C(CSc1nc2cc(Cl)ccc2n1Cc1ccccc1)N1CCNC1=O	50

Target: T1, Replicase polyprotein 1ab (Severe acute respiratory syndrome coronavirus 2, UniProt P0DTD1)
Test: Inhibition of His6-tagged SARS-CoV-2 main protease expressed in Escherichia coli BL21 (DE3) using DABCYL-KTSAVLQ1SGFRKM-E(EDANS)-NH2 as substrate preincubated for 15 mins followed by substrate addition by FRET analysis
Summary of the method: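 Inhibitor preincubated 15 min at 30 °C, then dabcyl-edans substrate added. Fluorescence followed at 90 s intervals. […] Three independent experiments.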

SMILES	IC50 [µM]
O=C1OCCN1C(=O)C(Cc1ccco1)Sc1nc2ccc(Cl)cc2n1Cc1ccccc1 (configuration not stated)	52.9
COc1cc2c(cc1Cl)nc(SC(Cc1ccco1)C(=O)N1CCOC1=O)n2Cc1ccccc1 (configuration not stated)	27.7
O=C1OCCN1C(=O)C(Cc1ccccc1)Sc1nc2cc(Cl)ccc2n1Cc1ccccc1 (configuration not stated)	26.7
O=C(CSc1nc2cc(Cl)c(Cl)cc2n1Cc1ccccc1)N1CCOC1=O	29.5
Cc1ccc2c(c1)nc(SC(Cc1ccccc1)C(=O)N1CCNC1=O)n2Cc1ccccc1 (configuration not stated)	32.4
CC(C)(C)c1ccc2c(c1)nc(SCC(=O)N1CCOC1=O)n2Cc1ccccc1	35.1
COc1cc2c(cc1Cl)nc(SCC(=O)N1CCOC1=O)n2Cc1ccccc1	52.5
O=C(CSc1nc2cc(Cl)c(O)cc2n1Cc1ccccc1)N1CCOC1=O	35.8
O=C(CSc1nc2cc(Cl)ccc2n1Cc1ccccc1)N1CCOC1=O	62.2
Cc1ccc2c(c1)nc(SC(Cc1ccccc1)C(=O)N1CCOC1=O)n2Cc1ccccc1 (configuration not stated)	36.5
O=C1NCCN1C(=O)C(Cc1ccccc1)Sc1nc2cc(Cl)ccc2n1Cc1ccccc1 (configuration not stated)	29.9
COc1ccc2nc(SC(Cc3ccco3)C(=O)N3CCOC3=O)n(Cc3ccccc3)c2c1 (configuration not stated)	53.9
O=C1OCCN1C(=O)C(Cc1ccco1)Sc1nc2cc(Cl)c(O)cc2n1Cc1ccccc1 (configuration not stated)	46.1
O=C1OCCN1C(=O)C(Cc1ccco1)Sc1nc2cc(Cl)c(Cl)cc2n1Cc1ccccc1 (configuration not stated)	30.8
O=C(CSc1nc2cc(Cl)ccc2n1Cc1ccccc1)N1CCNC1=O	24.2
CC(C)(C)c1ccc2c(c1)nc(SC(Cc1ccccc1)C(=O)N1CCOC1=O)n2Cc1ccccc1 (configuration not stated)	29.5
O=C1OCCN1C(=O)C(Cc1ccco1)Sc1nc2ccc(O)cc2n1Cc1ccccc1 (configuration not stated)	55.8
O=C1OCCN1C(=O)C(Cc1ccco1)Sc1nc2cc(Cl)ccc2n1Cc1ccccc1 (configuration not stated)	14.9

Target: T1, Replicase polyprotein 1ab
Test: Inhibition of His6-tagged SARS-CoV-2 main protease expressed in Escherichia coli BL21 (DE3) using DABCYL-KTSAVLQ1SGFRKM-E(EDANS)-NH2 as substrate preincubated for 15 mins followed by substrate addition in presence of Triton-X by FRET analysis

SMILES	IC50 [µM]
COCCn1c(C(=O)NCC(O)c2ccccc2)nc2ccccc2c1=O (configuration not stated)	54
O=C(CSc1nc2cc(Cl)ccc2n1Cc1ccccc1)N1CCNC1=O	24.2
